Results published in ChEMBL document CHEMBL1123309, “Esters and lactones of phenolic amino carboxylic acids: prodrugs for iron chelation” (J Med Chem, 1986).

Key:
[1] = tested on: Mus musculus; experiment: BDF1 male mice were administered with 300 mg/kg orally and percent change in iron levels was determined in Feces; assay type: functional; details: route oral
Outline: (§1)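 Hypertransfused male BDF1 mice (canine red cells, washed and heated at 50 °C for 30 min) were dosed orally for 7 days with compound in distilled water or a fine suspension with Polysorbate 80 (2% final). Daily group urine and pooled feces (1 N HCl digest, 90 °C, 30 min, triplicate) were collected, and liver and spleen were homogenized. Iron was measured by atomic absorption and reported as % change vs transfused control.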

[2] = tested on: Mus musculus; experiment: BDF1 male mice were administered with 300 mg/kg orally and percent change in iron levels was determined in Liver; assay type: functional; details: route oral; outline: as §1
[3] = tested on: Mus musculus; experiment: BDF1 male mice were administered with 300 mg/kg orally and percent change in iron levels was determined in Spleen; assay type: functional; details: route oral; outline: as §1
[4] = tested on: Mus musculus; experiment: BDF1 male mice were administered with 300 mg/kg orally and percent change in iron levels was determined in Urine; assay type: functional; details: route oral; outline: as §1
[5] = tested on: Mus musculus; experiment: BDF1 male mice were administered with 400 mg/kg orally and percent change in iron levels was determined in Feces; assay type: functional; details: route oral; outline: as §1
[6] = tested on: Mus musculus; experiment: BDF1 male mice were administered with 600 mg/kg orally and percent change in iron levels was determined in Feces; assay type: functional; details: route oral; outline: as §1
[7] = tested on: Mus musculus; experiment: BDF1 male mice were administered with 600 mg/kg orally and percent change in iron levels was determined in Liver; assay type: functional; details: route oral; outline: as §1
[8] = tested on: Mus musculus; experiment: BDF1 male mice were administered with 600 mg/kg orally and percent change in iron levels was determined in Spleen; assay type: functional; details: route oral; outline: as §1
[9] = tested on: Mus musculus; experiment: BDF1 male mice were administered with 600 mg/kg orally and percent change in iron levels was determined in Urine; assay type: functional; details: route oral; outline: as §1
[10] = tested on: Mus musculus; experiment: BDF1 male mice were administered with 75 mg/kg orally and percent change in iron levels was determined in Feces; assay type: functional; details: route oral; outline: as §1
[11] = tested on: Mus musculus; experiment: BDF1 male mice were administered with 75 mg/kg orally and percent change in iron levels was determined in Liver; assay type: functional; details: route oral; outline: as §1
[12] = tested on: Mus musculus; experiment: BDF1 male mice were administered with 75 mg/kg orally and percent change in iron levels was determined in Spleen; assay type: functional; details: route oral; outline: as §1
[13] = tested on: Mus musculus; experiment: BDF1 male mice were administered with 75 mg/kg orally and percent change in iron levels was determined in Urine; assay type: functional; details: route oral; outline: as §1
[14] = tested on: Mus musculus; experiment: BDF1 male mice were administered with 150 mg/kg orally and percent change in iron levels was determined in Spleen; assay type: functional; details: route oral
Outline: (§2)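 Male BDF1 mice made iron-overloaded by transfusion of washed, heat-treated (50 °C, 30 min) canine red cells. Dosing began 2 days after the last transfusion, once daily for 7 days, in distilled water or 2% Polysorbate 80 suspension. Daily group urine was collected. Pooled feces were digested in 1 N HCl (90 °C, 30 min). Liver and spleen were homogenized in saline. Iron was measured by atomic absorption and expressed as % change vs transfused controls.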

[15] = tested on: Mus musculus; experiment: BDF1 male mice were administered with 150 mg/kg orally and percent change in iron levels was determined in Urine; assay type: functional; details: route oral; outline: as §2
[16] = tested on: Mus musculus; experiment: BDF1 male mice were administered with 400 mg/kg orally and percent change in iron levels was determined in Liver; assay type: functional; details: route oral; outline: as §1
[17] = tested on: Mus musculus; experiment: BDF1 male mice were administered with 400 mg/kg orally and percent change in iron levels was determined in Spleen; assay type: functional; details: route oral; outline: as §1
[18] = tested on: Mus musculus; experiment: BDF1 male mice were administered with 400 mg/kg orally and percent change in iron levels was determined in Urine; assay type: functional; details: route oral; outline: as §1
[19] = tested on: Mus musculus; experiment: BDF1 male mice were administered with 150 mg/kg orally and percent change in iron levels was determined in Feces; assay type: functional; details: route oral; outline: as §2
[20] = tested on: Mus musculus; experiment: BDF1 male mice were administered with 150 mg/kg orally and percent change in iron levels was determined in Liver; assay type: functional; details: route oral; outline: as §2
[21] = tested on: Mus musculus; experiment: BDF1 male mice were administered with the compound and number of survivors was determined at a dose 150 mg/kg peroral out of 6 tested; assay type: functional; details: route oral
Outline: (§3)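 Male BDF1 mice were iron-loaded by transfusion of canine red cells. The cells were heparinised, washed twice in isotonic saline and heated at 50 °C for 30 min. Dosing started two days after the last transfusion, once daily for 7 consecutive days. Compounds were given in distilled water or as a fine aqueous suspension with Polysorbate 80 (2% final). Toxic signs were recorded daily and survivors counted per group.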

[22] = tested on: Mus musculus; experiment: BDF1 male mice were administered with the compound and number of survivors was determined at a dose 300 mg/kg peroral out of 6 tested; assay type: functional; details: route oral; outline: as §3
[23] = tested on: Mus musculus; experiment: BDF1 male mice were administered with the compound and number of survivors was determined at a dose 400 mg/kg peroral out of 10 tested; assay type: functional; details: route oral; outline: as §3
[24] = tested on: Mus musculus; experiment: BDF1 male mice were administered with the compound and number of survivors was determined at a dose 600 mg/kg peroral out of 6 tested; assay type: functional; details: route oral; outline: as §3
[25] = tested on: Mus musculus; experiment: BDF1 male mice were administered with the compound and number of survivors was determined at a dose 75 mg/kg peroral out of 6 tested; assay type: functional; details: route oral; outline: as §3
[26] = First order rate constant was determined Spectrophotometrically at pH 7.5
[27] = Half life was determined at pH 7.5 in the presence of Fe(III) Half life was determined Spectrophotometrically
[28] = tested on: Mus musculus; experiment: BDF1 male mice were administered with 200 mg/kg po and percent change in iron levels was determined in Feces; assay type: functional; outline: as §1
[29] = tested on: Mus musculus; experiment: BDF1 male mice were administered with 200 mg/kg po and percent change in iron levels was determined in Liver; assay type: functional; outline: as §1
[30] = tested on: Mus musculus; experiment: BDF1 male mice were administered with 200 mg/kg po and percent change in iron levels was determined in spleen; assay type: functional; outline: as §1
[31] = tested on: Mus musculus; experiment: BDF1 male mice were administered with 200 mg/kg poand percent change in iron levels was determined in Urine; assay type: functional; outline: as §1
[32] = tested on: Mus musculus; experiment: BDF1 male mice were administered with the compound and number of survivors was determined at a dose 200 mg/kg po; assay type: functional; outline: as §3
[33] = tested on: Mus musculus; experiment: BDF1 male mice were administered with 250 mg/kg intraperitoneally and percent change in iron levels was determined in Feces; assay type: functional; details: route intraperitoneal
Outline: (§4)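 Male BDF1 mice were hypertransfused with washed, heat-treated (50 °C, 30 min) canine red cells. Starting 2 days after the last transfusion, they received one ip injection daily for 7 days, in distilled water or an aqueous suspension with Polysorbate 80 (2% final). Group urine was collected every 24 h. Feces were digested in 1 N HCl (90 °C, 30 min, triplicate). Liver and spleen were homogenized. Iron was measured by atomic absorption and reported as % change vs transfused controls.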

[34] = tested on: Mus musculus; experiment: BDF1 male mice were administered with 250 mg/kg intraperitoneally and percent change in iron levels was determined in Liver; assay type: functional; details: route intraperitoneal; outline: as §4
[35] = tested on: Mus musculus; experiment: BDF1 male mice were administered with 250 mg/kg intraperitoneally and percent change in iron levels was determined in Spleen; assay type: functional; details: route intraperitoneal; outline: as §4
[36] = tested on: Mus musculus; experiment: BDF1 male mice were administered with 250 mg/kg intraperitoneally and percent change in iron levels was determined in Urine; assay type: functional; details: route intraperitoneal; outline: as §4
[37] = tested on: Mus musculus; experiment: BDF1 male mice were administered with 250 mg/kg intraperitoneally and number of survivors was determined out of 240 tested; assay type: functional; details: route intraperitoneal; outline: as §3

SMILES: CC(C)OC(=O)CN(CCN(CC(=O)OC(C)C)Cc1ccccc1O)Cc1ccccc1O
- Iron change [1]: -1%
- Iron change [2]: -45%
- Iron change [3]: -7%
- Iron change [4]: 76%
- Iron change [5]: -5%
- Iron change [6]: 5%
- Iron change [7]: -56%
- Iron change [8]: -27%
- Iron change [9]: 141%
- Iron change [10]: 1%
- Iron change [11]: -34%
- Iron change [12]: -10%
- Iron change [13]: -10%
- Iron change [14]: 2%
- Iron change [15]: 33%
- Iron change [16]: -45%
- Iron change [17]: -13%
- Iron change [18]: 233%
- Iron change [19]: 23%
- Iron change [20]: -32%
- No. of survivors [21]: 6
- No. of survivors [22]: 6
- No. of survivors [23]: 10
- No. of survivors [24]: 6
- No. of survivors [25]: 6
- 10E2 k1 [26]: 0.542 min⁻¹
- half-life [27]: 2.15 h

SMILES: CC(=O)Oc1ccccc1CN(CCN(CC(=O)OC(C)(C)C)Cc1ccccc1OC(C)=O)CC(=O)OC(C)(C)C
- Iron change [28]: -1%
- Iron change [29]: 16%
- Iron change [30]: -6%
- Iron change [31]: -4%
- No. of survivors [32]: 10

SMILES: CC(=O)N(O)CCCCCNC(=O)CCC(=O)N(O)CCCCCNC(=O)CCC(=O)N(O)CCCCCN [DEFEROXAMINE]
- Iron change [33]: 7%
- Iron change [34]: -24%
- Iron change [35]: 2%
- Iron change [36]: 270%
- No. of survivors [37]: 240
